The text below walks through data of ChEMBL document CHEMBL1134358, “Cyclic ketone inhibitors of the cysteine protease cathepsin K” (J Med Chem, 2001).

Experiment [1] addresses T1, Cathepsin K (Homo sapiens, UniProt P43235).
T1 sequence (P43235 whole entry): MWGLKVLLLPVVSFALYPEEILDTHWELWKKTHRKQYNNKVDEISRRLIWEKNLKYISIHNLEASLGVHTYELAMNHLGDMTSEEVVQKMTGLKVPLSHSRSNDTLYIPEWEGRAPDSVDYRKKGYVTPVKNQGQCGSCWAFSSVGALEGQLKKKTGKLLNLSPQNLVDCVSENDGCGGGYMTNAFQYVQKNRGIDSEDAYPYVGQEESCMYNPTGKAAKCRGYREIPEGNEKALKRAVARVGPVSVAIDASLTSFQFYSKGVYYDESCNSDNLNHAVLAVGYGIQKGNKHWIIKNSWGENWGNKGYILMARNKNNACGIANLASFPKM
Description: (§1) Inhibitory activity tested against human Cathepsin K.

Experiment [2] has as its target Cathepsin B (Homo sapiens, UniProt P07858). Description: Inhibitory activity tested against human Cathepsin B. The note with it: read-out: Ki app. Summed up: (§2)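 Fluorogenic AMC-substrate assay in 100 mM acetate, 20 mM cysteine, 5 mM EDTA, pH 5.5, with 10% final DMSO. […] Apparent Ki values were determined.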
Experiment [3] addresses T1, Cathepsin K. Kind of experiment: In vitro inhibition of human Cathepsin K. The note with it: read-out: Ki app.
Experiment [4] addresses Cathepsin S (Homo sapiens, UniProt P25774). Kind of experiment: Inhibition of human Cathepsin S. The note with it: read-out: Ki app. Summed up:
as §2

The target in experiment [5] is Procathepsin L (Homo sapiens, UniProt P07711). Description: Inhibition of human Cathepsin L. The note with it: read-out: Ki app.
Chain of Procathepsin L (P07711 whole entry): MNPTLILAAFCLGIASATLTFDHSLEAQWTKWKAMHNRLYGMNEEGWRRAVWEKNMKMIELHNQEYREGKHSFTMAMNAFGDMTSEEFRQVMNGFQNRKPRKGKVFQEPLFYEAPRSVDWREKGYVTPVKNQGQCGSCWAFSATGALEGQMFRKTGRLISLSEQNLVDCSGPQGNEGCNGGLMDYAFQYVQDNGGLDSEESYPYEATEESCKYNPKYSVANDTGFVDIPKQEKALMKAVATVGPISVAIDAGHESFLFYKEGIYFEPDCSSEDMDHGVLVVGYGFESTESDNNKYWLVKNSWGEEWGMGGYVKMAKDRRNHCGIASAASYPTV
Experiment [6] has as its target T2, Cathepsin K (Homo sapiens) (UniProt P43235).
T2 sequence (whole entry): T1 sequence (P43235 whole entry)
Described as §1.

Chain of Cathepsin S (P25774 whole entry): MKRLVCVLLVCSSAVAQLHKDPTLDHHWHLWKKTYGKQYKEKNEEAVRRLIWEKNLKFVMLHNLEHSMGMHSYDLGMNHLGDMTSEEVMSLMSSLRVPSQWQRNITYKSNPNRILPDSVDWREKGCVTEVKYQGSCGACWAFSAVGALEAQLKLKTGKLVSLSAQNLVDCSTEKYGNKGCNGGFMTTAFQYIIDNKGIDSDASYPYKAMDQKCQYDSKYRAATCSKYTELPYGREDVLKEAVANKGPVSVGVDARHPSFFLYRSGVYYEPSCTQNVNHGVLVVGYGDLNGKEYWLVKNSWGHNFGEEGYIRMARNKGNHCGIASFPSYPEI

The compound `CC(C)C[C@H](NC(=O)c1cc2ccccc2s1)C(=O)NC1COCCC1=O` (stereo not given in full) had a Ki in experiment [1] of 560 nM.

`CC(C)C[C@@H](CN1CC(=O)C(NC(=O)[C@H](CC(C)C)NC(=O)c2ccc3cccnc3c2)C1)NC(=O)OCc1ccccc1` (stereo not given in full): the figures for the Ki in experiment [2] and in experiment [3] were 46 nM and 1.6 nM, respectively.

In experiment [1], `COCC(=O)[C@H](CC(C)C)NC(=O)[C@H](CC(C)C)NC(=O)OCc1ccccc1` yielded a Ki of 80 nM.

For `COCC(=O)[C@H](C)NC(=O)[C@H](CC(C)C)NC(=O)OCc1ccccc1`, the Ki in experiment [2] was more than 1000 nM.

On to `CC(C)C[C@H](NC(=O)c1cc2ccccc2s1)C(=O)NC1CCOCC1=O` (stereo not given in full), for which, in experiment [1], the Ki amounted to 11 nM.

Take `CC(C)C[C@H](NC(=O)OCc1ccccc1)C(=O)NC1CCN(C(=O)[C@H](CC(C)C)N(C)C(=O)OCc2ccccc2)CC1=O` (stereo not given in full): the Ki in experiment [3] came to 1.9 nM.

As to `CC(C)C[C@H](NC(=O)OCc1ccccc1)C(=O)NC1CCN(C(=O)[C@H](CC(C)C)NC(=O)OCc2ccccc2)CC1=O` (stereo not given in full), the Ki in experiment [4] was 8 nM.

Consider `CC(=O)N1CC(=O)C(NC(=O)[C@H](CC(C)C)NC(=O)OCc2ccccc2)C1` (stereo not given in full), for which the results for the Ki in experiment [5], in experiment [4] and in experiment [3] were 580 nM, 480 nM and 250 nM, respectively.

Turning to `CC(C)C[C@H](NC(=O)OCc1ccccc1)C(=O)NC1COCC1O` (stereo not given in full), the Ki in experiment [5], in experiment [4] and in experiment [3] was more than 1000 nM throughout.

In turn, `CCCOC[C@@H](O)[C@H](CC(C)C)NC(=O)[C@H](CC(C)C)NC(=O)OCc1ccccc1` gave a K inact/I in experiment [6] of 4100 M⁻¹ s⁻¹.

Turning to `CC(C)C[C@H](NC(=O)OCc1ccccc1)C(=O)NC1CCCCC1=O` (stereo not given in full), the Ki in experiment [2], in experiment [5], in experiment [4] and in experiment [3] was more than 10000 nM throughout.

With `CC(C)C[C@H](NC(=O)c1ccc2ccccc2n1)C(=O)NC1COCC1=O` (stereo not given in full), the Ki in experiment [2] turned out to be 7800 nM; in experiment [5] it was 250 nM; in experiment [4], 1100 nM.

With `CC(C)C[C@@H](C(=O)NC1CN(C(=O)[C@H](CC(C)C)N(C)C(=O)OCc2ccccc2)CC1=O)N(C)C(=O)OCc1ccccc1` (stereo not given in full), the Ki in experiment [2] came out at 2600 nM; in experiment [4] it was 51 nM; in experiment [3], 180 nM.

Consider `CC(=O)N1CCC(NC(=O)[C@H](CC(C)C)NC(=O)OCc2ccccc2)C(=O)C1` (stereo not given in full), for which the Ki in experiment [3] was determined as 230 nM.

For the compound `CC(C)C[C@H](NC(=O)OCc1ccccc1)C(=O)NC1CN(C(=O)[C@H](CC(C)C)NC(=O)OCc2ccccc2)CC1=O` (stereo not given in full), the Ki in experiment [4] is 90 nM.

As for `CC(C)C[C@H](NC(=O)OCc1ccccc1)C(=O)NC1CN(C(=O)[C@H](CC(C)C)N(C)C(=O)OCc2ccccc2)CC1=O` (stereo not given in full), in experiment [3], the Ki worked out at 0.6 nM.

`CC(C)C[C@H](NC(=O)OCc1ccccc1)C(=O)NC1CCCC1=O` (stereo not given in full): the Ki in experiment [2], in experiment [5], in experiment [4] and in experiment [3] was more than 10000 nM each time.

As to `CC(C)C[C@H](NC(=O)OCc1ccccc1)C(=O)NC1CCOCC1=O` (stereo not given in full), the Ki in experiment [2] was more than 10000 nM; in experiment [4], 530 nM; in experiment [3], 150 nM.

Consider `CN[C@@H](CC(C)C)C(=O)N1CC(=O)[C@@H](NC(=O)[C@H](CC(C)C)NC(=O)OCc2ccccc2)C1`, for which the Ki in experiment [2] was determined as 7300 nM; in experiment [5] it was 400 nM; in experiment [4], 290 nM; in experiment [3], 77 nM.

Consider `CC(C)C[C@H](NC(=O)OCc1ccccc1)C(=O)NC1CCOCC1O` (stereo not given in full), for which the Ki in experiment [5], in experiment [4] and in experiment [3] was more than 1000 nM each time.

As to `CC(C)C[C@H](NC(=O)OCc1ccccc1)C(=O)NC1COCC1=O` (stereo not given in full), the Ki in experiment [2] is more than 10000 nM; in experiment [5] it was 2600 nM; in experiment [4], 310 nM.
